Statin myotox sup – suppression of simvastatin myotoxicity | C2C12 myotubes + simvastatin, ATP luminescence, 48 h; scaled: DMSO 0, geranylgeraniol control 100 | rescue of ATP level, % at 7.49 µM | hit rate 0.78% among 330,000;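 active = mean ATP rescue above about 67%, or every replicate alone reaching that limit, limit read from the data, passing the limit was not always enough; inconclusive = no clear call, values can overlap the other calls; inactive = mean under the limit and some replicate under it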;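 also: myotubes were challenged with 10 µM simvastatin during compound exposure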
CAL PDZ FP-1 – human CAL PDZ-peptide interaction inhibition | purified CAL PDZ, TMR-peptide fluorescence polarization, 1 h | Q9HD26 | inhibition, % at 20 µM | hit rate 0.02% among 330,000;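 active = highest replicate inhibition of at least 40%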;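 also: plate controls were DMSO neutral control wells for no effect and unlabeled competitor peptide control wells for full effect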
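Material: tagged CAL PDZ domain; buffer or medium: 25 mM sodium phosphate pH 7.4, 150 mM NaCl, TCEP, IgG, Thesit; compound dosing: single point, 20 µM; schedule: 1 h incubation at room temperature before polarization reading; measured by: FP readout, S and P plane fluorescence; read-out basis: percent inhibition from loss of millipolarization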
CDK5 p35 inh – CDK5/p35 (human) kinase inhibition; Q00535+Q15078; Recombinant CDK5/p35, ADP-Glo luminescence, 60 min; inhibition, % at 10 µM; hit rate 0.01% among 330,000; AID 488839;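 active = highest replicate inhibition of at least 50% and at least 75% of replicates reaching 50%; inconclusive = only one of the two criteria met; inactive = both criteria failed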;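 also: plate controls were DMSO neutral control for no effect and GW8510 at 10 µM for full effect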
Target sequence (Q00535 whole entry, looked up): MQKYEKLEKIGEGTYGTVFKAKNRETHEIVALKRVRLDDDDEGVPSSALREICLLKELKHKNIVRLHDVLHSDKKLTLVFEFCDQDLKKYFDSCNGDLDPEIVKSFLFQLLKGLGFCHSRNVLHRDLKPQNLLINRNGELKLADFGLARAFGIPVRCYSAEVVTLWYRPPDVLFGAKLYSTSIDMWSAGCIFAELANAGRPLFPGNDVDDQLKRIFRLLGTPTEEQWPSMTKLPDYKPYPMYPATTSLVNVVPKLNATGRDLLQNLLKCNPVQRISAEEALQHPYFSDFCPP
Target sequence (Q15078 whole entry, looked up): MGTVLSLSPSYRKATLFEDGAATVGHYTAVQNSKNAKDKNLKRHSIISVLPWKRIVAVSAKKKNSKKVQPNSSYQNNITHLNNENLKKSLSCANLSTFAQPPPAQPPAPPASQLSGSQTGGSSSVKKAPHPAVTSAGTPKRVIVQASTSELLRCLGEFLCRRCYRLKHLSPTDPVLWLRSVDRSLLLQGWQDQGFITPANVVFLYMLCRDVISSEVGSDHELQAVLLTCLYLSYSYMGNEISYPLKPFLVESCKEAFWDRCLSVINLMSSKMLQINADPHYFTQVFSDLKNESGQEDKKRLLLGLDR
CAL PDZ FP-2 – CAL PDZ (human) peptide binding inhibition; purified CAL PDZ, TMR-peptide fluorescence polarization, 1 h; hit rate 0.92% among 300,000; inhibition, % at 24.9 µM; AID 602252;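 active = mean inhibition of at least 30% with at least half of replicates also reaching 30%; inconclusive = no clear call, values can overlap the other calls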;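 also: 0% = DMSO neutral control and 100% = excess unlabeled competitor peptide PRC23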
S100A4 MyoIIA – inhibitors of human S100A4 binding to myosin IIA peptide; P26447; hit rate 0.14% among 360,000; inhibition, % at 10.7 µM; S100A4/TAMRA-MyoIIA peptide fluorescence polarization;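 active = mean inhibition of at least 70% across replicates, with every replicate also reaching that level; inconclusive = mean inhibition reaches 70% but some replicates fall short; inactive = mean inhibition below 70%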
Target sequence (P26447 whole entry, looked up): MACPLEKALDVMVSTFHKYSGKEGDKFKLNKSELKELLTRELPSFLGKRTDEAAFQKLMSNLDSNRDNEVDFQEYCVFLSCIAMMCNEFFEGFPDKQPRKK
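System – human S100A4 monomer protein, biochemical binding assay · Buffer or medium – Calcium-containing HEPES buffer, pH 7.2 · Timing – 5 min between mix addition and reading · Also added – TAMRA-labelled myosin IIA heavy-chain peptide probe, 5 nM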
dFosB act-1 – mouse delta FosB homodimer activation; AID 493131; purified delta FosB, TAMRA-CDK5 oligo fluorescence polarization; percent of positive-control signal above neutral wells; hit rate 0.99% among 340,000; activation, % at 25 µM; P13346;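 active = mean activation above about 17%, with every replicate also reaching it, limit read from the data, passing the limit was not always enough; inconclusive = only one of the two conditions met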
dFosB act-2 – delta FosB (mouse) homodimer activation; purified delta FosB, TAMRA-CDK5 oligo fluorescence polarization; normalised: neutral wells 0, positive control 100; 2,400 tested, under 10 active; activation, % at 24.9 µM; shares compounds with dFosB act-1;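 active = highest replicate activation at or above 34% and every replicate reaching that threshold; inconclusive = meets only one of the two criteria; inactive = meets neither criterion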;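 also: higher polarization means more probe DNA bound by delta FosB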
* hit, by the source's call. The list is not random: actives were taken first. Their share in the collection is about 2%.

How did Cc1cc(NC(=O)CN2CCCCC2)n(-c2ccccc2)n1 do in these assays?
S100A4 MyoIIA: 3

What do the screens show for `CCc1nonc1NC(=O)c1oc2ccc(F)cc2c1C`?
Statin myotox sup: -5; CAL PDZ FP-1: 0; CDK5 p35 inh: 0; S100A4 MyoIIA: -9; dFosB act-1: 35*; dFosB act-2: 1

What do the screens show for `Cc1ccc(NC(=O)c2nnn(CC(=O)Nc3ccc4c(c3)OCO4)c2N)cc1C`?
Statin myotox sup: 23; CAL PDZ FP-1: -2; CDK5 p35 inh: -1; CAL PDZ FP-2: -4; S100A4 MyoIIA: 1; dFosB act-1: 46*; dFosB act-2: -1

How did Cc1ccc(-c2nc3ncccc3o2)cc1N do in these assays?
Statin myotox sup: 7; CAL PDZ FP-1: 0; CDK5 p35 inh: 1; CAL PDZ FP-2: -5; S100A4 MyoIIA: 2; dFosB act-1: 0

Results for O=C(Nc1ccc2oc(-c3ccncc3)nc2c1)c1ccccc1 ?
Statin myotox sup: 8; CAL PDZ FP-1: -1; CDK5 p35 inh: 0; CAL PDZ FP-2: 1; S100A4 MyoIIA: 1; dFosB act-1: -12

How did Cc1cc(NC(=O)CSc2nc3c(c(=O)n2-c2ccc(Br)cc2)SCC3)no1 do in these assays?
Statin myotox sup: -8; CAL PDZ FP-1: -1; CDK5 p35 inh: 0; CAL PDZ FP-2: -4; dFosB act-1: 42*; dFosB act-2: 6

How did COC(=O)c1ccc(C2c3[nH]c4ccccc4c3C[C@H]3C(=O)N(C4CCN(Cc5ccccc5)CC4)CC(=O)N23)cc1 (stereo not given in full) do in these assays?
Statin myotox sup: -2; CAL PDZ FP-1: 1; CDK5 p35 inh: 0; CAL PDZ FP-2: 0; S100A4 MyoIIA: -5; dFosB act-1: 55*

Results for CC(=O)Nc1ccc(/C(C)=N/NC(=O)c2ccc(COc3ccccc3Cl)o2)cc1 ?
Statin myotox sup: -10; CAL PDZ FP-1: 1; CDK5 p35 inh: -7; CAL PDZ FP-2: 0; S100A4 MyoIIA: -6; dFosB act-1: 31*; dFosB act-2: -2

Results for Cn1c(=O)c(=O)n(C)c2cc(S(=O)(=O)CCC(=O)Nc3ccc(F)cc3)ccc21 ?
Statin myotox sup: -5; CAL PDZ FP-1: -1; CDK5 p35 inh: -1; CAL PDZ FP-2: 1; S100A4 MyoIIA: -2; dFosB act-1: -4

How did COc1ccc(CCNC(=O)c2nnn(-c3cc(C)cc(C)c3)c2N)cc1OC do in these assays?
Statin myotox sup: 5; CAL PDZ FP-1: -4; CDK5 p35 inh: 1; CAL PDZ FP-2: -2; dFosB act-1: -10

What do the screens show for `O=C(C[C@@H]1C[C@H]2c3cc(NC(=O)Nc4ccc(F)cc4)ccc3O[C@H]2[C@H](CO)O1)NC1CCCCC1`?
Statin myotox sup: 0

How did C[C@H](CO)N1C[C@H](C)[C@H](CN(C)Cc2ccc(Cl)c(Cl)c2)Oc2ccc(NS(=O)(=O)c3ccc(F)cc3)cc2CC1=O do in these assays?
Statin myotox sup: 6

What do the screens show for `O=C(C[C@@H]1C[C@H]2c3cc(NS(=O)(=O)c4ccccc4)ccc3O[C@H]2[C@H](CO)O1)N1CCOCC1`?
Statin myotox sup: 2; S100A4 MyoIIA: -1

What do the screens show for `O=C(Cc1nnc(NC(=O)c2ccccc2)s1)N/N=C/c1ccco1`?
Statin myotox sup: 3; CAL PDZ FP-1: 0; CAL PDZ FP-2: 4; S100A4 MyoIIA: -1; dFosB act-1: 21*; dFosB act-2: 4

Results for N#C/C(=C/c1ccc(CNC(=O)C(=O)Nc2cc(Cl)cc(Cl)c2)o1)C(=O)NCc1cccnc1 ?
CAL PDZ FP-1: -1; CDK5 p35 inh: 1; CAL PDZ FP-2: -7; S100A4 MyoIIA: -2; dFosB act-1: 53*; dFosB act-2: 0

How did O=C(Nc1ccc2nc3ccccc3nc2c1)c1ccc(Br)cc1 do in these assays?
Statin myotox sup: -1; CAL PDZ FP-1: 1; CDK5 p35 inh: -1; CAL PDZ FP-2: -7; dFosB act-1: 32*; dFosB act-2: -2

How did COc1ccc(NC(=O)N(C)C[C@H]2OCCCC[C@@H](C)Oc3ccc(NS(=O)(=O)c4ccccc4)cc3C(=O)N([C@H](C)CO)C[C@H]2C)cc1 do in these assays?
S100A4 MyoIIA: -7

How did COc1ccc(C(=O)NC(=S)Nc2ccc(NC(=O)c3ccco3)cc2)cc1[N+](=O)[O-] do in these assays?
CAL PDZ FP-1: -2; CDK5 p35 inh: 0; CAL PDZ FP-2: -1; S100A4 MyoIIA: -7; dFosB act-1: 29*; dFosB act-2: 0

Results for COc1ccc(/C=C(\C#N)C(=O)OCC(=O)N2CC(C)OC(C)C2)cc1 (stereo not given) ?
CAL PDZ FP-1: 0; CDK5 p35 inh: 3; S100A4 MyoIIA: -3; dFosB act-1: -6

Results for CCC(=O)Nc1cccc(-c2nc3ccc(C)cc3o2)c1 ?
Statin myotox sup: -8; CAL PDZ FP-1: 0; CDK5 p35 inh: 0; CAL PDZ FP-2: -3; S100A4 MyoIIA: 2; dFosB act-1: -39

What do the screens show for `Cc1cccc(NS(=O)(=O)c2ccc3c(c2)Cc2cc(S(=O)(=O)Nc4cccc(C)c4C)ccc2-3)c1C`?
CAL PDZ FP-1: -1; CDK5 p35 inh: 0; CAL PDZ FP-2: 11; S100A4 MyoIIA: 15; dFosB act-1: 24*; dFosB act-2: 1

How did O=C1c2ccccc2NC(c2cccc(F)c2)N1Cc1ccccc1 (stereo not given) do in these assays?
Statin myotox sup: 9; CAL PDZ FP-1: -1; CDK5 p35 inh: 3; CAL PDZ FP-2: -2; S100A4 MyoIIA: -3; dFosB act-1: -7

How did O=C(N[C@@H]1C=C[C@@H](CC(=O)N2CCCCC2)O[C@@H]1CO)c1ccc2c(c1)OCO2 do in these assays?
Statin myotox sup: 12; S100A4 MyoIIA: 17

What do the screens show for `O=C(CCNS(=O)(=O)c1cccc2nsnc12)NCc1ccccc1Cl`?
Statin myotox sup: 4; CAL PDZ FP-1: 0; CDK5 p35 inh: 0; CAL PDZ FP-2: -3; S100A4 MyoIIA: 0; dFosB act-1: 1

How did Cc1cccc(C(=O)Nc2nnc(-c3ccc(C(C)(C)C)cc3)s2)c1 do in these assays?
Statin myotox sup: 83*; CDK5 p35 inh: 1; CAL PDZ FP-2: -4; dFosB act-1: -7

How did O=C(NCc1ccc(F)cc1)C1CCCN(c2nc3ccsc3c(=O)s2)C1 (stereo not given) do in these assays?
Statin myotox sup: 13; CAL PDZ FP-1: 0; CDK5 p35 inh: 0; S100A4 MyoIIA: -2; dFosB act-1: 75*; dFosB act-2: -8

Source: PubChem BioAssay
